Results published in ChEMBL document CHEMBL2401654, “Synthesis, characterization, and biological assessment of the four stereoisomers of the H(3) receptor antagonist 5-fluoro-2-methyl-N-[2-methyl-4-(2-methyl[1,3']bipyrrolidinyl-1'-yl)phenyl]benzamide” (Bioorg Med Chem Lett, 2013).

Assays:
[1] = target: Cytochrome P450 2D6 (Homo sapiens, UniProt P10635); test: Inhibition of CYP2D6 (unknown origin); format: ADME
[2] = target: Cytochrome P450 2C9 (Homo sapiens, UniProt P11712); test: Inhibition of CYP2C9 (unknown origin); format: ADME
[3] = target: T1, hERG (KCNH2) (Homo sapiens, UniProt Q12809); test: Inhibition of human ERG transfected in CHO cells at 1 uM by patch clamp assay relative to control; format: cell-based; conditions: CHO cells transfected with human ERG
Procedure, shortened: (§1)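 Whole-cell patch clamp on CHO cells stably transfected with the human ERG gene.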

[4] = target: Cytochrome P450 3A4 (Homo sapiens, UniProt P08684); test: Inhibition of CYP3A4 (unknown origin); format: ADME
[5] = Genotoxicity in micronucleus (unknown origin)
[6] = target: Histamine H3 receptor (Homo sapiens, UniProt Q9Y5N1); test: Displacement of [3H]N-alpha-methylhistamine from recombinant human histamine H3 receptor transfected in CHO cell membranes after 1 hr by scintillation counting analysis
Procedure, shortened: (§2)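 Radioligand displacement of [3H]N-α-methylhistamine using membranes from CHO cells stably transfected with recombinant human or rat H3 receptor. Ki is presented as a range of multiple experiments (n ≥ 3).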

[7] = Drug metabolism in mouse liver microsomes at 5 uM after 20 mins; format: ADME, Microsome; conditions: read-out: Drug metabolism
Procedure, shortened: (§3)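 Substrate at 5 µM incubated at 37 °C for 20 min with in-house liver microsome preparations (human, mouse or rat). Reported as the percentage of parent compound metabolized.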

[8] = target: Histamine H3 receptor (Rattus norvegicus, UniProt Q9QYN8); test: Displacement of [3H]N-alpha-methylhistamine from recombinant rat histamine H3 receptor transfected in CHO cell membranes after 1 hr by scintillation counting analysis; set-up: species or system Membrane; procedure, shortened: as §2
[9] = target: T2, Cytochrome P450 2B6 (Homo sapiens, UniProt P20813); test: Inhibition of CYP2B6 (unknown origin); format: ADME
T2 sequence (P20813 whole entry): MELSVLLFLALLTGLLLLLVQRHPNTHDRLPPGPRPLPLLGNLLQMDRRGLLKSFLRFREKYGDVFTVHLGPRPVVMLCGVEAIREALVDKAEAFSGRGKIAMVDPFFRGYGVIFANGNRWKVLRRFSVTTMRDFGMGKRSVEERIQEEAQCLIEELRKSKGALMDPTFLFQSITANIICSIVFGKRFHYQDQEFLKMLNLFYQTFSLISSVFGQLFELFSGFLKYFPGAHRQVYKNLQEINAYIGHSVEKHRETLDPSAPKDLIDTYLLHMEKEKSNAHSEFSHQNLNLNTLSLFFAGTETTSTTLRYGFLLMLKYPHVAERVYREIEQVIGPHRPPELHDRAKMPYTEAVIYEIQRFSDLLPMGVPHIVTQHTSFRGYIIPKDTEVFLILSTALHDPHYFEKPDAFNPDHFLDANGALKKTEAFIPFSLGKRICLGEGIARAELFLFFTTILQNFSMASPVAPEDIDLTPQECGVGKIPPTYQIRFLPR

[10] = target: T3, Cytochrome P450 1A2 (Homo sapiens, UniProt P05177); test: Inhibition of CYP1A2 (unknown origin); format: ADME
T3 sequence (P05177 whole entry): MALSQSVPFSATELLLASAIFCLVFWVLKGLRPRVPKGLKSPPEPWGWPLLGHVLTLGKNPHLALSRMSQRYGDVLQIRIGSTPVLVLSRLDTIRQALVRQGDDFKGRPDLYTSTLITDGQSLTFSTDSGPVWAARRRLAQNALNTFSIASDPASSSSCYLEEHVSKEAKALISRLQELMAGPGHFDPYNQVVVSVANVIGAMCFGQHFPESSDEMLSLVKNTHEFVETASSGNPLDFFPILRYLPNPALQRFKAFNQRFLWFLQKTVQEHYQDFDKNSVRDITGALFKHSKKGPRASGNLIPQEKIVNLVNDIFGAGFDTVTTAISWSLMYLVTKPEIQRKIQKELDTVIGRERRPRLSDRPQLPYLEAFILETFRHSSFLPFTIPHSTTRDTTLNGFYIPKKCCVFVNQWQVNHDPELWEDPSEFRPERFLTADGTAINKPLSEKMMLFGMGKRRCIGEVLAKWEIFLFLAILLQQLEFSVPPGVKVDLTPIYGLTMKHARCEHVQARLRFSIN

[11] = Drug metabolism in human liver microsomes at 5 uM after 20 mins; format: ADME, Microsome; conditions: read-out: Drug metabolism; procedure, shortened: as §3
[12] = target: T1, hERG (KCNH2); test: Inhibition of human ERG transfected in CHO cells at 10 uM by patch clamp assay relative to control; format: cell-based; conditions: CHO cells transfected with human ERG; procedure, shortened: as §1
[13] = test system: Salmonella typhimurium; test: Mutagenic activity in Salmonella typhimurium by Ames test; format: toxicity, organism-based; conditions: salmonella enterica subsp. enterica serovar typhimurium
[14] = target: Cytochrome P450 2C19 (Homo sapiens, UniProt P33261); test: Inhibition of CYP2C19 (unknown origin); format: ADME
[15] = Drug metabolism in rat liver microsomes at 5 uM after 20 mins; format: ADME, Microsome; conditions: read-out: Drug metabolism; procedure, shortened: as §3

T1 sequence (Q12809 whole entry): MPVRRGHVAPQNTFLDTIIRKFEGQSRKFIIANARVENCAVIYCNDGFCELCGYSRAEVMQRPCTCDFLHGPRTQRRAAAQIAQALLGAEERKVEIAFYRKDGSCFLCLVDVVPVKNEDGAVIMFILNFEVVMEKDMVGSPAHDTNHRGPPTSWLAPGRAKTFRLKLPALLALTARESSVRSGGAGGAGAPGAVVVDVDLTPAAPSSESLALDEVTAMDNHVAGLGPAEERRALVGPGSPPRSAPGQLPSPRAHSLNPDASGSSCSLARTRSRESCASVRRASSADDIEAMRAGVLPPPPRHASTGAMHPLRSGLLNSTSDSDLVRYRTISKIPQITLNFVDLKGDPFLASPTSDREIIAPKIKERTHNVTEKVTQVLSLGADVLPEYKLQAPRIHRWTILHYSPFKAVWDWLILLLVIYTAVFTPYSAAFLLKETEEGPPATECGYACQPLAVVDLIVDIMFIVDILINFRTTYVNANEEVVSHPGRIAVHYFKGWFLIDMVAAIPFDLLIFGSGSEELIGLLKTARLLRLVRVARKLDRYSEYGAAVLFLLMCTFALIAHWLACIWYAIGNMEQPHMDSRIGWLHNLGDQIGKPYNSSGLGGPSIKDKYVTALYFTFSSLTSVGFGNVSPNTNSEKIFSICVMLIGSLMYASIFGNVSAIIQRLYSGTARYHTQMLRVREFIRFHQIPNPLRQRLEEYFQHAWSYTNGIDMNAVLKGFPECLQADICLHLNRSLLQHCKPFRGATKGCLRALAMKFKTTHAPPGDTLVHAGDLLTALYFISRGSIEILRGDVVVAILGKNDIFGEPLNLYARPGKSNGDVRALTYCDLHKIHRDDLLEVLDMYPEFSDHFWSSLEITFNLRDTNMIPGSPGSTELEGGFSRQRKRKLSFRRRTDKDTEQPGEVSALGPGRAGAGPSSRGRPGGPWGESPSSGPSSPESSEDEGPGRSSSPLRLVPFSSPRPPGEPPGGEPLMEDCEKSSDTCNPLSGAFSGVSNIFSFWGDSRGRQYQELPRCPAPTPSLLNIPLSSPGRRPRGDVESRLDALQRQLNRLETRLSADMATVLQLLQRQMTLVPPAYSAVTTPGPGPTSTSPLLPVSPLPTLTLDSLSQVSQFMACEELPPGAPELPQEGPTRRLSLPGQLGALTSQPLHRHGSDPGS
Chain of Histamine H3 receptor (Homo sapiens, UniProt Q9Y5N1) (Q9Y5N1 whole entry): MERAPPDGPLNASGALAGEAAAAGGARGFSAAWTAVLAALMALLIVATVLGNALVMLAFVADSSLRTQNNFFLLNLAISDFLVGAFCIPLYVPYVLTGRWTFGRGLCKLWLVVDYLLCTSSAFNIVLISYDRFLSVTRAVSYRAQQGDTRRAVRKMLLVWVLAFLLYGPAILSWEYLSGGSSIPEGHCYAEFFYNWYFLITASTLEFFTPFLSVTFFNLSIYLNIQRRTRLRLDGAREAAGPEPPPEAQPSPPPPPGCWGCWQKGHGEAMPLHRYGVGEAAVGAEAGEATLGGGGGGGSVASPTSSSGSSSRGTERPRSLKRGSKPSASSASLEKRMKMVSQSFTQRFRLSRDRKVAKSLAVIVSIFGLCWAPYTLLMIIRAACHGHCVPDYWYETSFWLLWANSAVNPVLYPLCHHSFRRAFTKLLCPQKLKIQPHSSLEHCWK
Chain of Cytochrome P450 2C19 (P33261 whole entry): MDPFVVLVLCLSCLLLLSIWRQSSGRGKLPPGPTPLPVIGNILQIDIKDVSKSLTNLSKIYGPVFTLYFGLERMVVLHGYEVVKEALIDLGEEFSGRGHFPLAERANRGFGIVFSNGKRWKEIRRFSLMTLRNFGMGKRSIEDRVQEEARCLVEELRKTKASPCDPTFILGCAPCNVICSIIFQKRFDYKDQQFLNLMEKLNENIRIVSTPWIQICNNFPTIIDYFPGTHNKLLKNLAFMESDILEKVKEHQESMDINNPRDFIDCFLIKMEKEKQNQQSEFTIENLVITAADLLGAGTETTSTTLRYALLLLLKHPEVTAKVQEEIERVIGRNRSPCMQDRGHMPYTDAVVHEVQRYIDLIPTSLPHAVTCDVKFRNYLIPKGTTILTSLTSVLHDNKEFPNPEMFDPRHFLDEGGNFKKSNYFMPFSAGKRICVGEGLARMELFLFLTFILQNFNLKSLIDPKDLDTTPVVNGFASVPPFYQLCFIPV
Chain of Cytochrome P450 2C9 (P11712 whole entry): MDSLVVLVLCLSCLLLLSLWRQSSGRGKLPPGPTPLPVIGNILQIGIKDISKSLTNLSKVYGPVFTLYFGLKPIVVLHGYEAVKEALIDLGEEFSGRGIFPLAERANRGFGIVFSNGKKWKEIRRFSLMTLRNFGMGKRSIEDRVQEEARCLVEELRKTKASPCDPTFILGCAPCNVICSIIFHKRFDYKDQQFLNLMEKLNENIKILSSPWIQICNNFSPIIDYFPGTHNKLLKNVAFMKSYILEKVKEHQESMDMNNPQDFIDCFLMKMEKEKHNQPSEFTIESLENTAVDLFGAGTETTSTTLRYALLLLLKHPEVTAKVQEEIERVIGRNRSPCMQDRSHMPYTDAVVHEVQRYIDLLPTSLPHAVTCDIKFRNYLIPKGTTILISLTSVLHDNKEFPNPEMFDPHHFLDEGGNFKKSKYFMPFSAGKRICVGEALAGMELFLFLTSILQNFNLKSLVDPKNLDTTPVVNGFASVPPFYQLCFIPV
Chain of Cytochrome P450 3A4 (P08684 whole entry): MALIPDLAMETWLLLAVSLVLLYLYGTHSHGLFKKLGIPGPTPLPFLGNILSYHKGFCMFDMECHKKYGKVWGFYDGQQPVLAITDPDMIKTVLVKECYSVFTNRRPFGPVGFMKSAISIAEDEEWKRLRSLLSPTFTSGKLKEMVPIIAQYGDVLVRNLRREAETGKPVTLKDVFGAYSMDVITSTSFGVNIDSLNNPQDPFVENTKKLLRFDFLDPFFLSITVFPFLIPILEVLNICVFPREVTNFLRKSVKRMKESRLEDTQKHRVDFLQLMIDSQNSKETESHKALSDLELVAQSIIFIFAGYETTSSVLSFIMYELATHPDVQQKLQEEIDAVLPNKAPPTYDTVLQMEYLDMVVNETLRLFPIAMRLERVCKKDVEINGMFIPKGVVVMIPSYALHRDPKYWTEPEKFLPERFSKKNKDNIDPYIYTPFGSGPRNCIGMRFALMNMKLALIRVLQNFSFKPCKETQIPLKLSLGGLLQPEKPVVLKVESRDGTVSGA
Chain of Cytochrome P450 2D6 (P10635 whole entry): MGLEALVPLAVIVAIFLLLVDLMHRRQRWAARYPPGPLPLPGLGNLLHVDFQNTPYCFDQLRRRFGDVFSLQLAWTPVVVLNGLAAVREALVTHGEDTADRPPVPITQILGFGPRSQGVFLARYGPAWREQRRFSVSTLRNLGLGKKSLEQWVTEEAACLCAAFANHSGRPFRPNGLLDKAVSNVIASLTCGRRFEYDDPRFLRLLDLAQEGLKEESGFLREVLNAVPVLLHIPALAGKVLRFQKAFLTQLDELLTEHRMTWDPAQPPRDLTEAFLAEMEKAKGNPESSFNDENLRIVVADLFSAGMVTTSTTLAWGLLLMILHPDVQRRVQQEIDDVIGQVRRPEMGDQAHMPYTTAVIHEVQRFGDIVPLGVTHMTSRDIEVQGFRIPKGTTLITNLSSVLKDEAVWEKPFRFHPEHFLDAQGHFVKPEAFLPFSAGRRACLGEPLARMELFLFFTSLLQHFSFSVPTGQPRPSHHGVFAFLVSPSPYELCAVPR
Chain of Histamine H3 receptor (Rattus norvegicus, UniProt Q9QYN8) (Q9QYN8 whole entry): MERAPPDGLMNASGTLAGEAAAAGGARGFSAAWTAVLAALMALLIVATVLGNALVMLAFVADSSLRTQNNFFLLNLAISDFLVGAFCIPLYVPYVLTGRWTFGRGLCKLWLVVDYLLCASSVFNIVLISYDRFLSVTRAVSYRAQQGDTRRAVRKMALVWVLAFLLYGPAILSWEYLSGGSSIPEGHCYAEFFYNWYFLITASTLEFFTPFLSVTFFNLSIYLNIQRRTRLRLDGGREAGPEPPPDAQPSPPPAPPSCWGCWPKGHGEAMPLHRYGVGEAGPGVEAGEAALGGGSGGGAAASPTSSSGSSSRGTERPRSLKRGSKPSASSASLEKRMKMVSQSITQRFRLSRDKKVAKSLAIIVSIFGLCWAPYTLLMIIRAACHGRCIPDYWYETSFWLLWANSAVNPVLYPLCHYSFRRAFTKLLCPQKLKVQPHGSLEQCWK

| Structure (SMILES) | IC50 [1] | IC50 [2] | inhibition at 1 µM [3] | IC50 [4] | Activity [5] | Ki [6] | metabolised at 20 min, 5 µM [7] | Ki [8] | IC50 [9] | IC50 [10] | metabolised at 20 min, 5 µM [11] | inhibition at 10 µM [12] | Activity [13] | IC50 [14] | metabolised at 20 min, 5 µM [15] |
| --- | --- | --- | --- | --- | --- | --- | --- | --- | --- | --- | --- | --- | --- | --- | --- |
| Cc1cc(N2CC[C@H](N3CCC[C@H]3C)C2)ccc1NC(=O)c1cc(F)ccc1C | > 30 µM | > 30 µM | 43% | > 30 µM | Non-toxic | 0.82 µM | 29% | 0.093 µM | > 30 µM | > 30 µM | 7% | 84.3% | Non-toxic | > 30 µM | 60% |
| Cc1cc(N2CC[C@@H](N3CCC[C@H]3C)C2)ccc1NC(=O)c1cc(F)ccc1C | > 30 µM | > 30 µM | 33.7% | > 30 µM | Non-toxic | 0.3 µM | 17% | 0.0737 µM | > 30 µM | > 30 µM | 8% | 77.5% | Non-toxic | > 30 µM | 27% |
